Test system: L1210
Experiment: Anti-leukemic activity against mouse L1210 cells allografted in ip dosed DBA2 mouse assessed as increase in host lifespan administered qd for 1 to 4 days
Assay type: functional

Point of comparison: `C/C(=N\NC(=N)N)c1cccc(NC(=O)Nc2cccc(/C(C)=N/NC(=N)N)c2)c1`, “log(activity)” value 2.1. Against it:
- Cl.N=C(N)N/N=C/c1ccc(-c2ccc(/C=N/NC(=N)N)cc2)cc1 — lower, 1.63
- C/C(=N\NC(=N)N)c1ccc(NC(=O)Nc2ccc(/C(C)=N/NC(=N)N)cc2)cc1 — higher, 2.47
- C/C(=N\NC(=N)N)c1ccc(NC(=N)Nc2ccc(/C(C)=N/NC(=N)N)cc2)cc1 — lower, 1.82
- N=C(N)N/N=C/c1ccc(NC(=O)Nc2ccc(/C=N/NC(=N)N)cc2)cc1 — within 0.2 log units, 2.08
- CC(/C=N/NC(=N)N)=N\NC(=N)N [MITOGUAZONE] — within 0.2 log units, 2
- Cl.N=C(N)N/N=C/c1ccc(/C=N/NC(=N)N)cc1 — lower, 1.84
- N=C(N)NCCCCCCCCCCNC(=N)N [SYNTHALIN] — within 0.2 log units, 2.11
- N=C(N)c1ccc(/C=C/c2ccc(C(=N)N)cc2O)cc1 [HYDROXYSTILBAMIDINE] — lower, 1.85
- C/C(=N\NC(=N)N)c1ccc(NC(=S)Nc2ccc(/C(C)=N/NC(=N)N)cc2)cc1 — within 0.2 log units, 1.97

In the case of `CCC(/C=N/NC(=N)N)=N\NC(=N)N.Cl`, the “log(activity)” value is reported as under 1.4.
For `N=C(N)N/N=C/C/C=N/NC(=N)N`, the “log(activity)” value was under 1.4.
In the case of `N=C(N)NN=C1C=CC(=NNC(=N)N)C=C1`, the “log(activity)” value is reported as under 1.4.
For `CC(=N\NC(=N)N)/C(C)=N/NC(=N)N`, the “log(activity)” value was under 1.4.
With `CC(/C=N/N(C)C(=N)N)=N\N(C)C(=N)N` the “log(activity)” value was under 1.4.
For `CNC(=N)N/N=C/C(C)=N/NC(=N)NC`, the “log(activity)” value was under 1.4.
With `N=C(N)N/N=C/CCC/C=N/NC(=N)N` the “log(activity)” value was under 1.4.

Test system: L1210
Experiment: Anti-leukemic activity against mouse L1210 cells allografted in ip dosed DBA2 mouse assessed as optimum drug dose required for the effect administered qd for 1 to 4 days
Assay type: functional

Point of comparison: `C/C(=N\NC(=N)N)c1ccc(NC(=N)Nc2ccc(/C(C)=N/NC(=N)N)cc2)cc1`, log optimum dose 0.7. Against it:
- Cl.N=C(N)N/N=C/c1ccc(-c2ccc(/C=N/NC(=N)N)cc2)cc1 — higher, 1.3
- C/C(=N\NC(=N)N)c1ccc(NC(=O)Nc2ccc(/C(C)=N/NC(=N)N)cc2)cc1 — higher, 1.4
- CCC(/C=N/NC(=N)N)=N\NC(=N)N.Cl — higher, 2
- N=C(N)N/N=C/c1ccc(NC(=O)Nc2ccc(/C=N/NC(=N)N)cc2)cc1 — higher, 1.48
- C/C(=N\NC(=N)N)c1cccc(NC(=O)Nc2cccc(/C(C)=N/NC(=N)N)c2)c1 — higher, 1.48
- CC(/C=N/NC(=N)N)=N\NC(=N)N [MITOGUAZONE] — higher, 1.7
- N=C(N)N/N=C/C/C=N/NC(=N)N — higher, 2.3
- N=C(N)NN=C1C=CC(=NNC(=N)N)C=C1 — higher, 1.88
- Cl.N=C(N)N/N=C/c1ccc(/C=N/NC(=N)N)cc1 — higher, 1.6
- N=C(N)NCCCCCCCCCCNC(=N)N [SYNTHALIN] — within 0.2 log units, 0.6
- CC(=N\NC(=N)N)/C(C)=N/NC(=N)N — higher, 2.18
- CC(/C=N/N(C)C(=N)N)=N\N(C)C(=N)N — higher, 2.18
- N=C(N)c1ccc(/C=C/c2ccc(C(=N)N)cc2O)cc1 [HYDROXYSTILBAMIDINE] — higher, 1.87
- C/C(=N\NC(=N)N)c1ccc(NC(=S)Nc2ccc(/C(C)=N/NC(=N)N)cc2)cc1 — higher, 1.4
- CNC(=N)N/N=C/C(C)=N/NC(=N)NC — higher, 2.3
- N=C(N)N/N=C/CCC/C=N/NC(=N)N — higher, 1.87

Test system: not listed separately
Experiment: Binding affinity to DNA (unknown origin) assessed as decrease in velocity of L1210 DNA-dependent DNA polymerase reaction

Point of comparison: `C/C(=N\NC(=N)N)c1ccc(NC(=S)Nc2ccc(/C(C)=N/NC(=N)N)cc2)cc1`, logIC50 2.11. Against it:
- Cl.N=C(N)N/N=C/c1ccc(-c2ccc(/C=N/NC(=N)N)cc2)cc1 — lower, 1.6
- C/C(=N\NC(=N)N)c1ccc(NC(=O)Nc2ccc(/C(C)=N/NC(=N)N)cc2)cc1 — within 0.2 log units, 1.95
- CCC(/C=N/NC(=N)N)=N\NC(=N)N.Cl — higher, 2.87
- C/C(=N\NC(=N)N)c1ccc(NC(=N)Nc2ccc(/C(C)=N/NC(=N)N)cc2)cc1 — lower, 1.6
- N=C(N)N/N=C/c1ccc(NC(=O)Nc2ccc(/C=N/NC(=N)N)cc2)cc1 — within 0.2 log units, 1.95
- C/C(=N\NC(=N)N)c1cccc(NC(=O)Nc2cccc(/C(C)=N/NC(=N)N)c2)c1 — lower, 1.6
- CC(/C=N/NC(=N)N)=N\NC(=N)N [MITOGUAZONE] — higher, 2.85
- N=C(N)N/N=C/C/C=N/NC(=N)N — higher, > 3
- N=C(N)NN=C1C=CC(=NNC(=N)N)C=C1 — higher, 2.85
- Cl.N=C(N)N/N=C/c1ccc(/C=N/NC(=N)N)cc1 — lower, 1.9
- N=C(N)NCCCCCCCCCCNC(=N)N [SYNTHALIN] — higher, > 3
- CC(=N\NC(=N)N)/C(C)=N/NC(=N)N — higher, 2.7
- CC(/C=N/N(C)C(=N)N)=N\N(C)C(=N)N — higher, > 3
- N=C(N)c1ccc(/C=C/c2ccc(C(=N)N)cc2O)cc1 [HYDROXYSTILBAMIDINE] — lower, 1.6
- CNC(=N)N/N=C/C(C)=N/NC(=N)NC — higher, 2.81
- N=C(N)N/N=C/CCC/C=N/NC(=N)N — higher, > 3

Test system: not listed separately
Experiment: Displacement of ethidium from poly[d(A-T)]-poly[d(A-T)] DNA (unknown origin) by fluorimetric assay
How it was run: (§1)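 Relative binding to the synthetic duplex polymers was measured as fluorimetric displacement of bound ethidium, following the method of the earlier studies. Compounds were made up as 2 mM aqueous stock solutions, either from weighed salts or, where material was scarce, with the concentration set from published UV absorbance data before final dilution.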

Point of comparison: `Cl.N=C(N)N/N=C/c1ccc(-c2ccc(/C=N/NC(=N)N)cc2)cc1`, C50 0.14 µM. Against it:
- C/C(=N\NC(=N)N)c1ccc(NC(=O)Nc2ccc(/C(C)=N/NC(=N)N)cc2)cc1 — 3.1-fold higher, 0.43 µM
- CCC(/C=N/NC(=N)N)=N\NC(=N)N.Cl — 800-fold higher, 112 µM
- C/C(=N\NC(=N)N)c1ccc(NC(=N)Nc2ccc(/C(C)=N/NC(=N)N)cc2)cc1 — 1.8-fold lower, 0.08 µM
- N=C(N)N/N=C/c1ccc(NC(=O)Nc2ccc(/C=N/NC(=N)N)cc2)cc1 — 2.1-fold higher, 0.3 µM
- C/C(=N\NC(=N)N)c1cccc(NC(=O)Nc2cccc(/C(C)=N/NC(=N)N)c2)c1 — 3-fold higher, 0.42 µM
- CC(/C=N/NC(=N)N)=N\NC(=N)N [MITOGUAZONE] — 240-fold higher, 34 µM
- N=C(N)NN=C1C=CC(=NNC(=N)N)C=C1 — 160-fold higher, 22 µM
- Cl.N=C(N)N/N=C/c1ccc(/C=N/NC(=N)N)cc1 — 21-fold higher, 2.9 µM
- N=C(N)NCCCCCCCCCCNC(=N)N [SYNTHALIN] — 910-fold higher, 127 µM
- CC(=N\NC(=N)N)/C(C)=N/NC(=N)N — 100-fold higher, 14 µM
- CC(/C=N/N(C)C(=N)N)=N\N(C)C(=N)N — 740-fold higher, 103 µM
- N=C(N)c1ccc(/C=C/c2ccc(C(=N)N)cc2O)cc1 [HYDROXYSTILBAMIDINE] — 8.6-fold higher, 1.2 µM
- C/C(=N\NC(=N)N)c1ccc(NC(=S)Nc2ccc(/C(C)=N/NC(=N)N)cc2)cc1 — 8.6-fold higher, 1.2 µM
- CNC(=N)N/N=C/C(C)=N/NC(=N)NC — 190-fold higher, 27 µM
- N=C(N)N/N=C/CCC/C=N/NC(=N)N — 500-fold higher, 70 µM

Test system: not listed separately
Experiment: Displacement of ethidium from poly[d(G-C)]-poly[d(G-C)] DNA (unknown origin) by fluorimetric assay
How it was run: as §1

Point of comparison: `N=C(N)N/N=C/c1ccc(NC(=O)Nc2ccc(/C=N/NC(=N)N)cc2)cc1`, C50 0.69 µM. Against it:
- Cl.N=C(N)N/N=C/c1ccc(-c2ccc(/C=N/NC(=N)N)cc2)cc1 — within 1.5-fold, 1 µM
- C/C(=N\NC(=N)N)c1ccc(NC(=O)Nc2ccc(/C(C)=N/NC(=N)N)cc2)cc1 — 1.9-fold higher, 1.3 µM
- CCC(/C=N/NC(=N)N)=N\NC(=N)N.Cl — 360-fold higher, 248 µM
- C/C(=N\NC(=N)N)c1ccc(NC(=N)Nc2ccc(/C(C)=N/NC(=N)N)cc2)cc1 — 3.4-fold lower, 0.2 µM
- C/C(=N\NC(=N)N)c1cccc(NC(=O)Nc2cccc(/C(C)=N/NC(=N)N)c2)c1 — 2.3-fold higher, 1.6 µM
- CC(/C=N/NC(=N)N)=N\NC(=N)N [MITOGUAZONE] — 190-fold higher, 128 µM
- N=C(N)NN=C1C=CC(=NNC(=N)N)C=C1 — 290-fold higher, 200 µM
- Cl.N=C(N)N/N=C/c1ccc(/C=N/NC(=N)N)cc1 — 11-fold higher, 7.6 µM
- N=C(N)NCCCCCCCCCCNC(=N)N [SYNTHALIN] — 280-fold higher, 191 µM
- CC(=N\NC(=N)N)/C(C)=N/NC(=N)N — 74-fold higher, 51 µM
- CC(/C=N/N(C)C(=N)N)=N\N(C)C(=N)N — 550-fold higher, 379 µM
- N=C(N)c1ccc(/C=C/c2ccc(C(=N)N)cc2O)cc1 [HYDROXYSTILBAMIDINE] — 9.7-fold higher, 6.7 µM
- C/C(=N\NC(=N)N)c1ccc(NC(=S)Nc2ccc(/C(C)=N/NC(=N)N)cc2)cc1 — 4.9-fold higher, 3.4 µM
- CNC(=N)N/N=C/C(C)=N/NC(=N)NC — 160-fold higher, 111 µM
- N=C(N)N/N=C/CCC/C=N/NC(=N)N — 120-fold higher, 81 µM
